Where a SMILES comes first, the peptide text is derived from it. Some results are limits rather than exact numbers.

The first test relates to Mus musculus. In words: Hypoglycemic activity at the lowest dose that causing 20% blood glucose decrease (fasting mice, po). The test is classed as functional.
Settings: not given
The procedure, abridged: (§1)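 Male ICR-CD1 mice, 5 weeks old, fasted 18 h, groups of five. Given orally as a suspension in 0.5% (carboxymethyl)cellulose-0.14 M NaCl, 1 mL/kg; vehicle-treated control group run in parallel. Doses 500, 250, 100, 50, 25 and 10 mg/kg. Blood drawn from carotid 1 h after dosing; glucose measured enzymatically by glucose-oxidase-peroxidase; Student's t test (p < 0.05).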
Consider `O=C(N[C@@H](Cc1ccccc1)C(=O)O)c1ccccc1`, for which the Dose was determined as 150 mg/kg. `O=C(N[C@@H](Cc1ccccc1)C(=O)O)C1CCCC1` displayed a Dose of 50 mg/kg. On the same count and under the same terms, under `COc1ccc(C(=O)N[C@@H](Cc2ccccc2)C(=O)O)cc1` stands 100 mg/kg.

Consider `O=C(N[C@@H](Cc1ccccc1)C(=O)O)c1cc2ccccc2o1`, for which the Dose turned out to be 100 mg/kg. For `O=C(N[C@@H](Cc1ccccc1)C(=O)O)C1CC=CCC1` (some centres not stated), the Dose was determined as 100 mg/kg. On the same count and under the same terms, the value for `O=C(N[C@@H](Cc1ccccc1)C(=O)O)c1ccc2ccccc2c1` was 250 mg/kg. As for `O=C(N[C@@H](Cc1ccccc1)C(=O)O)C1CCCCC1`, the Dose worked out at 100 mg/kg. `O=C(N[C@@H](Cc1ccccc1)C(=O)O)c1ccc2c(c1)OCO2` had a Dose of 100 mg/kg. For the compound `O=C(N[C@@H](Cc1ccccc1)C(=O)O)c1ccc2c(c1)CCC2`, the Dose stood at 250 mg/kg. With `CCOc1ccc(C(=O)N[C@@H](Cc2ccccc2)C(=O)O)cc1`, the Dose came out at 100 mg/kg. `Cc1ccc(C(=O)N[C@@H](Cc2ccccc2)C(=O)O)cc1` had a Dose of 100 mg/kg. Consider `O=C(NC(Cc1ccccc1)C(=O)O)c1ccccc1` (configuration not stated), for which the Dose is 500 mg/kg. On the same count and under the same terms, under `CCCCNC(=O)NS(=O)(=O)c1ccc(C)cc1` [TOLBUTAMIDE] stands 25 mg/kg.

The test system of another test is Mus musculus. In words: Hypoglycemic activity was determined as decrease in blood glucose at a dose 250 mg/kg in fasting mice after peroral administration. In kind it is functional. As to conditions: route oral. A digest of the protocol:
as §1
With `O=C(O)[C@H]1Cc2ccccc2CN1C(=O)c1ccccc1`, the Decrease was below 20%. The same measure, in the same setting: under `O=C(O)/C(=C/c1ccccc1)NC(=O)c1ccccc1` stands below 20%; under `O=C(O)[C@@H]1Cc2ccccc2CN1C(=O)c1ccccc1`, below 20%.

As to `O=C(N[C@@H](Cc1ccccc1)C(=O)O)c1ccncc1`, the Decrease is given as below 20%. Regarding `O=C(N[C@H](Cc1ccccc1)C(=O)O)c1ccccc1`, the Decrease is listed as below 20%. In turn, `O=C(N[C@H](Cc1ccccc1)C(=O)O)C1CCCC1` registered a Decrease below 20%.

The compound `O=C(O)[C@H](Cc1ccccc1)NC(=O)[C@@H]1CCCN1C(=O)c1ccccc1` returned a Decrease below 20%. As for `Cc1cccc(C(=O)N[C@@H](Cc2ccccc2)C(=O)O)c1`, the Decrease is given as below 20%. Consider `O=C(N[C@@H](Cc1ccccc1)C(=O)O)c1ccc2ccccc2n1`, for which the Decrease was below 20%.

`O=C(O)[C@H](Cc1ccccc1)NCc1ccccc1` came in with a Decrease below 20%.

Consider `O=C(O)[C@H](Cc1ccccc1)NC(=O)[C@H]1CCCN1C(=O)c1ccccc1`, for which the Decrease is recorded as below 20%. Compound `O=C(N[C@@H](Cc1ccccc1)C(=O)O)C1CCCCCC1` displayed a Decrease below 20%. Still for that read-out and setting: under `O=C(O)/C(=C\c1ccccc1)NC(=O)c1ccccc1` stands below 20%. With `O=C(N[C@@H](Cc1ccccc1)C(=O)O)c1cnc2ccccc2c1`, the Decrease was below 20%. In turn, `O=C(N[C@@H](Cc1ccccc1)C(=O)O)c1cccnc1` registered a Decrease below 20%.

In the case of `O=C(N[C@@H](Cc1ccccc1)C(=O)O)c1ccc2ncccc2c1`, the Decrease is listed as below 20%. `Cc1ccccc1C(=O)N[C@@H](Cc1ccccc1)C(=O)O` had a Decrease below 20%. Compound `O=C(N[C@@H](Cc1ccccc1)C(=O)O)c1cccc2ccccc12` displayed a Decrease below 20%. Compound `CC(=O)N1CCC[C@H]1C(=O)N[C@@H](Cc1ccccc1)C(=O)O` (Ac-Pro-Phe-OH) displayed a Decrease below 20%.

(Values after ChEMBL document CHEMBL1124000, “N-acylphenylalanines and related compounds. A new class of oral hypoglycemic agents” (1988).)
